Assays:
Assay type in all cases: functional
[1] = tested on: SW-620; assay: Growth inhibition of human SW620 cells assessed as cell growth at 10 uM after 48 hrs by sulforhodamine B assay; conditions: SW-620, 48 h, read-out: Activity
Outline: (§1)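 Single-dose NCI screen. Tumor lines were cultured in medium with 5% fetal calf serum and 2 mM L-glutamine, preincubated 24 h, then given compound in DMSO. After 48 h continuous exposure, cell growth was estimated by sulforhodamine B protein assay.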

[2] = tested on: SNB-75; assay: Growth inhibition of human SNB75 cells after 48 hrs by sulforhodamine B assay; conditions: SNB-75, 48 h; for CC50: read-out: LC50 (the source's name)
Outline: (§2)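 NCI 60-cell-line panel. Cells were grown in medium with 5% fetal calf serum and 2 mM L-glutamine, then preincubated 24 h in plates. Compounds were added from DMSO at five 10-fold concentrations from 100 to 0.01 µM and left on cells continuously for 48 h. Cell growth was read by sulforhodamine B protein stain. GI50 is the concentration that halves net protein increase relative to control cells.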

[3] = tested on: HL-60(TB); assay: Growth inhibition of human HL-60(TB) cells after 48 hrs by sulforhodamine B assay; conditions: HL-60, 48 h; for CC50: read-out: LC50 (the source's name)
Outline: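 Part of the NCI 60-cell-line panel. Cells were grown in 1640 medium with 5% fetal calf serum and 2 mM L-glutamine, then preincubated 24 h before compound was added. Compounds in DMSO were tested at five concentrations (100, 10, 1, 0.1, 0.01 µM) with 48 h continuous exposure. Read-out was SRB protein staining; GI50 is the concentration halving the net protein increase versus control.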

[4] = tested on: OVCAR-5; assay: Growth inhibition of human OVCAR5 cells assessed as cell growth at 10 uM after 48 hrs by sulforhodamine B assay; conditions: OVCAR-5, 48 h, read-out: Activity
[5] = Growth inhibition of human NCI-ADR-RES cells assessed as cell growth at 10 uM after 48 hrs by sulforhodamine B assay; conditions: read-out: Activity
[6] = tested on: SF-539; assay: Growth inhibition of human SF539 cells assessed as cell growth at 10 uM after 48 hrs by sulforhodamine B assay; conditions: SF-539, 48 h, read-out: Activity
[7] = tested on: A498; assay: Growth inhibition of human A498 cells after 48 hrs by sulforhodamine B assay; conditions: A498, 48 h; for CC50: read-out: LC50 (the source's name)
Outline: (§3)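 NCI 60-cell-line panel grown in RPMI-type medium with 5% fetal calf serum and 2 mM L-glutamine. Cells preincubated 24 h, then exposed continuously for 48 h to compound in DMSO at 10^-4 to 10^-8 M (five 10-fold levels). Growth read by SRB protein stain. GI50 is the concentration giving a 50% reduction in net protein increase relative to control cells.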

[8] = tested on: HL-60(TB); assay: Growth inhibition of human HL-60(TB) cells assessed as cell growth at 10 uM after 48 hrs by sulforhodamine B assay; conditions: HL-60, 48 h, read-out: Activity
[9] = tested on: CAKI-1; assay: Growth inhibition of human CAKI-1 cells after 48 hrs by sulforhodamine B assay; conditions: CAKI-1, 48 h; outline: as §3
[10] = tested on: TK-10; assay: Growth inhibition of human TK10 cells after 48 hrs by sulforhodamine B assay; conditions: TK-10, 48 h; for CC50: read-out: LC50 (the source's name)
Outline: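 NCI 60-line panel. Cells were grown in medium with 5% fetal calf serum and 2 mM L-glutamine and preincubated 24 h in plates. Compound in DMSO was added at 10^-4 to 10^-8 M (five 10-fold levels), with continuous exposure for 48 h. Growth was read by SRB protein staining. GI50 is the concentration giving 50% reduction in net protein increase versus control cells.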

[11] = tested on: COLO 205; assay: Growth inhibition of human COLO205 cells after 48 hrs by sulforhodamine B assay; conditions: COLO 205, 48 h; for CC50: read-out: LC50 (the source's name); outline: as §3
[12] = tested on: SF-539; assay: Growth inhibition of human SF539 cells after 48 hrs by sulforhodamine B assay; conditions: SF-539, 48 h; for CC50: read-out: LC50 (the source's name); outline: as §2
[13] = tested on: SF-295; assay: Growth inhibition of human SF295 cells after 48 hrs by sulforhodamine B assay; conditions: SF-295, 48 h; outline: as §2
[14] = tested on: NCI-H460; assay: Growth inhibition of human NCI-H460 cells after 48 hrs by sulforhodamine B assay; conditions: NCI-H460, 48 h; for CC50: read-out: LC50 (the source's name); outline: as §2
[15] = tested on: SF-268; assay: Growth inhibition of human SF268 cells after 48 hrs by sulforhodamine B assay; conditions: SF-268, 48 h; for CC50: read-out: LC50 (the source's name); outline: as §2
[16] = tested on: UO-31; assay: Growth inhibition of human UO31 cells assessed as cell growth at 10 uM after 48 hrs by sulforhodamine B assay; conditions: UO-31, 48 h, read-out: Activity; outline: as §1
[17] = tested on: RPMI-8226; assay: Growth inhibition of human RPMI8226 cells after 48 hrs by sulforhodamine B assay; conditions: RPMI-8226, 48 h; for CC50: read-out: LC50 (the source's name); outline: as §2
[18] = Growth inhibition of human EKVX cells after 48 hrs by sulforhodamine B assay; conditions: for CC50: read-out: LC50 (the source's name); outline: as §3
[19] = tested on: OVCAR-3; assay: Growth inhibition of human OVCAR3 cells after 48 hrs by sulforhodamine B assay; conditions: OVCAR-3, 48 h; outline: as §2
[20] = tested on: A549; assay: Growth inhibition of human A549/ATCC cells after 48 hrs by sulforhodamine B assay; conditions: A549, 48 h; for CC50: read-out: LC50 (the source's name); outline: as §3
[21] = tested on: HOP-92; assay: Growth inhibition of human HOP92 cells after 48 hrs by sulforhodamine B assay; conditions: HOP-92, 48 h; for CC50: read-out: LC50 (the source's name); outline: as §3
[22] = tested on: UACC-257; assay: Growth inhibition of human UACC257 cells assessed as cell growth at 10 uM after 48 hrs by sulforhodamine B assay; conditions: UACC-257, 48 h, read-out: Activity; outline: as §1
[23] = tested on: OVCAR-8; assay: Growth inhibition of human OVCAR8 cells assessed as cell growth at 10 uM after 48 hrs by sulforhodamine B assay; conditions: OVCAR-8, 48 h, read-out: Activity
[24] = tested on: M14; assay: Growth inhibition of human M14 cells after 48 hrs by sulforhodamine B assay; conditions: M14, 48 h; for CC50: read-out: LC50 (the source's name); outline: as §3
[25] = tested on: NCI-H226; assay: Growth inhibition of human NCI-H226 cells assessed as cell growth at 10 uM after 48 hrs by sulforhodamine B assay; conditions: NCI-H226, 48 h, read-out: Activity
[26] = tested on: HCT-15; assay: Growth inhibition of human HCT15 cells assessed as cell growth at 10 uM after 48 hrs by sulforhodamine B assay; conditions: HCT-15, 48 h, read-out: Activity
[27] = tested on: CAKI-1; assay: Growth inhibition of human CAKI-1 cells assessed as cell growth at 10 uM after 48 hrs by sulforhodamine B assay; conditions: CAKI-1, 48 h, read-out: Activity
[28] = Growth inhibition of human EKVX cells assessed as cell growth at 10 uM after 48 hrs by sulforhodamine B assay; conditions: read-out: Activity

SMILES: Cc1ccc(C2=NN(c3ccc(S(C)(=O)=O)cc3)C(=O)CC2)cc1
- growth at 10 µM [1]: 8.58%
- GI50 [2]: 0.54 µM
- TGI [2]: > 9.25 µM
- CC50 [2]: > 100 µM
- GI50 [3]: 0.4 µM
- TGI [3]: 2.58 µM
- CC50 [3]: > 100 µM
- growth at 10 µM [4]: 53.1%
- growth at 10 µM [5]: 6.72%
- growth at 10 µM [6]: -7.93%
- GI50 [7]: 0.14 µM
- TGI [7]: 1.6 µM
- CC50 [7]: > 100 µM
- growth at 10 µM [8]: -12%
- GI50 [9]: 0.29 µM
- LC50 (lethal concentration, 50% cell kill) [9]: > 100 µM
- GI50 [10]: 7.69 µM
- TGI [10]: > 100 µM
- CC50 [10]: > 100 µM
- GI50 [11]: 0.52 µM
- TGI [11]: 6.07 µM
- CC50 [11]: > 100 µM
- GI50 [12]: 1.02 µM
- TGI [12]: 17.4 µM
- CC50 [12]: > 100 µM
- GI50 [13]: 0.4 µM
- LC50 (concentration killing 50% of cells present at start) [13]: > 100 µM
- TGI [13]: 5.36 µM
- GI50 [14]: 0.38 µM
- TGI [14]: > 100 µM
- CC50 [14]: > 100 µM
- GI50 [15]: 2.94 µM
- TGI [15]: > 100 µM
- CC50 [15]: > 100 µM
- growth at 10 µM [16]: 41.1%
- GI50 [17]: 2.78 µM
- TGI [17]: > 100 µM
- CC50 [17]: > 100 µM
- GI50 [18]: 3.02 µM
- TGI [18]: > 100 µM
- CC50 [18]: > 100 µM
- GI50 [19]: 0.36 µM
- LC50 (lethal concentration, 50% net cell kill) [19]: > 100 µM
- TGI [19]: 3.33 µM
- GI50 [20]: 0.52 µM
- TGI [20]: > 100 µM
- CC50 [20]: > 100 µM
- GI50 [21]: 0.42 µM
- TGI [21]: 8.3 µM
- CC50 [21]: > 100 µM
- growth at 10 µM [22]: 50.7%
- growth at 10 µM [23]: 31.8%
- GI50 [24]: 0.38 µM
- TGI [24]: > 100 µM
- CC50 [24]: > 100 µM
- growth at 10 µM [25]: 77.6%

SMILES: CCc1ccc(C2=NN(c3ccc(S(C)(=O)=O)cc3)C(=O)CC2)cc1
- growth at 10 µM [1]: 12.4%
- GI50 [2]: 1.32 µM
- TGI [2]: > 7.89 µM
- CC50 [2]: > 100 µM
- GI50 [3]: 1.2 µM
- TGI [3]: 6.35 µM
- CC50 [3]: > 100 µM
- growth at 10 µM [4]: 48.7%
- growth at 10 µM [5]: 6.7%
- growth at 10 µM [6]: 15.1%
- GI50 [7]: 0.14 µM
- TGI [7]: 2.3 µM
- CC50 [7]: > 100 µM
- growth at 10 µM [8]: 6.73%
- growth at 10 µM [26]: 22.1%
- GI50 [9]: 1 µM
- LC50 (lethal concentration, 50% cell kill) [9]: > 100 µM
- TGI [9]: 8.22 µM
- GI50 [10]: 8.31 µM
- TGI [10]: > 100 µM
- CC50 [10]: > 100 µM
- GI50 [11]: 1.02 µM
- TGI [11]: 12.6 µM
- CC50 [11]: 83.8 µM
- GI50 [12]: 2.35 µM
- TGI [12]: 18.9 µM
- CC50 [12]: > 100 µM
- GI50 [13]: 0.93 µM
- LC50 (concentration killing 50% of cells present at start) [13]: > 100 µM
- TGI [13]: 8.73 µM
- GI50 [14]: 0.82 µM
- TGI [14]: 36.9 µM
- CC50 [14]: > 100 µM
- GI50 [15]: 6.99 µM
- TGI [15]: > 100 µM
- CC50 [15]: > 100 µM
- growth at 10 µM [16]: 33.3%
- GI50 [17]: 0.42 µM
- TGI [17]: > 100 µM
- CC50 [17]: > 100 µM
- growth at 10 µM [27]: 16.6%
- GI50 [18]: 4.19 µM
- TGI [18]: 96.7 µM
- CC50 [18]: > 100 µM
- GI50 [19]: 0.93 µM
- LC50 (lethal concentration, 50% net cell kill) [19]: > 100 µM
- GI50 [20]: 0.91 µM
- TGI [20]: > 100 µM
- CC50 [20]: > 100 µM
- GI50 [21]: 1.58 µM
- TGI [21]: 9.88 µM
- CC50 [21]: > 100 µM
- growth at 10 µM [22]: 59.1%
- growth at 10 µM [23]: 39.1%
- GI50 [24]: 0.63 µM
- TGI [24]: > 100 µM
- CC50 [24]: > 100 µM
- growth at 10 µM [25]: 69.1%
- growth at 10 µM [28]: 60.4%

SMILES: O=c1[nH]cc(F)c(=O)[nH]1 [FLUOROURACIL]
- GI50 [2]: 78.7 µM
- GI50 [3]: 2.3 µM
- GI50 [7]: 0.35 µM
- GI50 [9]: 0.07 µM
- GI50 [10]: 1.12 µM
- GI50 [11]: 0.15 µM
- GI50 [12]: 0.06 µM
- GI50 [13]: 0.22 µM
- GI50 [14]: 0.05 µM
- GI50 [15]: 1.62 µM
- GI50 [17]: 0.04 µM
- GI50 [18]: 61.8 µM
- GI50 [19]: 0.01 µM
- GI50 [20]: 0.18 µM
- GI50 [21]: 77.9 µM
- GI50 [24]: 0.98 µM
